High-throughput results (PubChem)
TRPC4 PAM = allosteric potentiators of mouse TRPC4 channel | HEK293 TRPC4beta/mu-opioid, DAMGO EC20, Fluo-4 Ca2+ flux; active compounds read high | AID 2227 | B-score at 10 µM | 310,000 compounds, 0.42% hits;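 active = B-score of calcium response area above 5 SD of library B-scores, with initial fluorescence ratio within 5 SD of library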
Target sequence (Q9QUQ5 whole entry, looked up): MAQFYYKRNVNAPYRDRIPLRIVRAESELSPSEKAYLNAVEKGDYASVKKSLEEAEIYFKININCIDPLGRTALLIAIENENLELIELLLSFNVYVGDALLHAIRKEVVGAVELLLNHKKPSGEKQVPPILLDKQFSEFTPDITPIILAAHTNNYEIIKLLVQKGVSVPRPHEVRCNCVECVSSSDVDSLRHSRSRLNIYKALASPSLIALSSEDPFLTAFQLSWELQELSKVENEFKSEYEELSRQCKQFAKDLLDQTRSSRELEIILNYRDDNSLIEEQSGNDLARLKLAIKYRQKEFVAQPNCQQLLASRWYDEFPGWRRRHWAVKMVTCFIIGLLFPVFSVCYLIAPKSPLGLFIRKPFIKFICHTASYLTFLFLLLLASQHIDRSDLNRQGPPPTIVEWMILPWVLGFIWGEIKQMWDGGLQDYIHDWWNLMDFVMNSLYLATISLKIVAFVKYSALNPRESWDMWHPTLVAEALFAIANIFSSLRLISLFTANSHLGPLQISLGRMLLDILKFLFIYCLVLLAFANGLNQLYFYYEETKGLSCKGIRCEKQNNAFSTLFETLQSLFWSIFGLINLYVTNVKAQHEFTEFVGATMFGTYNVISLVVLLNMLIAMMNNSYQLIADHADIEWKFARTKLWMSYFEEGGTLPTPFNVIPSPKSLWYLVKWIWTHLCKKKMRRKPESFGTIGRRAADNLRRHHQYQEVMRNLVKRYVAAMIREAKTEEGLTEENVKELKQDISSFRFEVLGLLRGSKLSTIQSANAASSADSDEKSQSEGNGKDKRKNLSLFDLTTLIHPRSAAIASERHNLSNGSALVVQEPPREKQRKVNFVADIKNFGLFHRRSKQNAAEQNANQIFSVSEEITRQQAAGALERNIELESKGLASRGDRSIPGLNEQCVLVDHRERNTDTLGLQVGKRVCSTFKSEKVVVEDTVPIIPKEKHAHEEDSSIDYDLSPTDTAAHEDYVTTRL
TRPC6 inh = blocks the mouse TRPC6 cation channel; HEK293-TRPC6, membrane potential dye, ACh-evoked depolarization; active compounds read low; Q61143; AID 2553; B-score at 10 µM; 310,000 compounds, 1.1% hits;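 active = B-score under library mean minus 3 SD, initial fluorescence not abnormally high, positive integrated signal ratio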;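 also: B-score derived from integrated fluorescence ratio over the kinetic read; more negative B-score means stronger inhibition of depolarization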
TRPC6 activator = activates the mouse TRPC6 cation channel. 310,000 compounds, 0.13% hits. Q61143. HEK293-TRPC6 membrane potential dye fluorescence; active compounds read high. B-score at 10 µM. AID 2550;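 active = B-score of the integrated fluorescence ratio above library mean plus 3 SD, and starting fluorescence ratio within library mean plus 5 SD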;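 also: higher score means more depolarization so channel activation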
TRPC4 act = opens the mouse TRPC4 cation channel; Q9QUQ5; HEK293 TRPC4beta/mu-opioid, Fluo4 calcium fluorescence; active compounds read high; B-score at 10 µM; 310,000 compounds, 0.49% hits; AID 2237;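 active = B-score above 5 SD of library B-scores, and initial fluorescence ratio not above library mean plus 5 SD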;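 also: positive B-score marks a calcium rise read as TRPC4 activation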
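Incubation: 45 min room-temperature Fluo4 loading, 110 s read / System: HEK293 cells stably co-expressing mouse TRPC4beta and mu-opioid receptor / Signal: Fluo4 fluorescence, kinetic / Control set: buffer (low) and maximal DAMGO (high) / Measure: integrated baseline-normalised fluorescence ratio, converted to per-well B score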
TRPC4 inh = inhibitors of mouse TRPC4 channel | B-score at 10 µM | 300,000 compounds, 0.39% hits | AID 2247 | HEK293 TRPC4beta/mu-opioid, DAMGO-evoked Fluo4 calcium flux; active compounds read low;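 active = B-score over 3 SD under the library average, no early fluorescence shift, positive overall ratio signal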
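Assay system: HEK293 cells with stable TRPC4beta plus mu-opioid receptor expression. Dosing: single dose. Measured by: Fluo4 Ca2+ flux fluorescence. Also added: DAMGO in two steps, submaximal then maximal. Read-out: B score from integrated Fluo4 fluorescence ratio.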
TRPC4 sel inh 2 = second check of whether TRPC6 inhibitors also affect mouse TRPC4; HEK293 TRPC4/MOR, membrane potential dye fluorescence; channel activated by saturating DAMGO dose; 920 compounds, 42% hits; shares compounds with TRPC6 inh; inhibition, % at 10 µM;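 active = compounds whose fluorescence signal differed from control wells by over 3 SD, either direction, in both duplicate plates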
TRPC4 spec = tests whether TRPC6 inhibitors also affect mouse TRPC4; 920 compounds, 61% hits; AID 2777; HEK293 TRPC4/mu-opioid, membrane potential fluorescence; shares compounds with TRPC6 inh; activity change, negative = inhibition, % at 10 µM;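 active = rise or fall in signal beyond 3 SD of buffer-only wells in both replicate plates, either sign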;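 also: integrated kinetic ratio of fluorescence range over baseline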
HEK293 MPD ctr 2-1 = parental HEK293 nonspecific activity of TRPC6 inhibitors, second screen. shares compounds with TRPC6 inh. parental HEK293 membrane potential dye fluorescence; maximal acetylcholine challenge after compound addition. signal change vs control, % at 10 µM. 920 compounds, 31% hits. AID 2779;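 active = membrane potential signal moving either way by over 3 SD of the maximum-effect control, in both duplicate plates, meaning non-specific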
HEK293 MPD ctr-1 = parental HEK293 nonspecific activity of TRPC6 inhibitors | parental HEK293 membrane potential dye fluorescence | shares compounds with TRPC6 inh | 920 compounds, 60% hits | membrane potential signal change, % at 10 µM | AID 2780;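 active = membrane potential signal shifting up or down by more than 3 SD of buffer-only wells, on both duplicate plates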
HEK293 MPD ctr-2 = checks TRPC6 modulator effects in parental HEK293 cells; shares compounds with TRPC6 inh; membrane potential dye fluorescence; membrane potential signal change, % at 10 µM; 2,400 compounds, 51% hits;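 active = membrane potential signal moves up or down beyond 5 SD from buffer-only wells, on both duplicate plates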
HEK293 MPD ctr 2-2 = second check of TRPC6 modulator effects in parental HEK293 cells. shares compounds with TRPC6 inh. membrane potential dye fluorescence; after compound, maximal acetylcholine stimulation. inhibition, % at 10 µM. 2,400 compounds, 14% hits;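 active = membrane potential signal drops by more than 5 SD from the mean control signal, in both duplicate plates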
TRPC4/MOR mod = selectivity of TRPC6 modulators against mouse TRPC4. 2,400 compounds, 69% hits. HEK293 TRPC4/mu-opioid, membrane potential fluorescence. shares compounds with TRPC6 inh. percent change from control (negative = decrease, positive = increase), % at 10 µM;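 active = membrane potential signal moved up or down beyond 5 SD of buffer control wells, in both duplicate plates, actives on both sides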
TRPC4/MOR inh 2 = second selectivity test of TRPC6 modulators against mouse TRPC4. HEK293 TRPC4/mu-opioid, membrane potential dye fluorescence; stimulated with maximal-effect DAMGO. shares compounds with TRPC6 inh. AID 488928. 2,400 compounds, 55% hits. inhibition, % at 10 µM;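 active = drop in membrane potential signal beyond 5 SD of the control wells in both duplicate plates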;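 also: TRPC4 counter screen for TRPC6 hits run under conditions tuned for TRPC6 not TRPC4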
TRPC6 block conf = confirmation of mouse TRPC6 inhibitors. shares compounds with TRPC6 inh. HEK293-TRPC6, membrane potential dye, ACh-evoked depolarization. inhibition, % at 10 µM. 3,300 compounds, 43% hits. AID 488960;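 active = fluorescence ratio falls more than 5 SD below the full-stimulation control mean, in both duplicate runs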;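 also: integrated fluorescence ratio of peak minus minimum over baseline after agonist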
TRPC6 act confirm = mouse TRPC6 activator confirmation | shares compounds with TRPC6 inh | HEK293-TRPC6 membrane potential dye fluorescence, FDSS | activation, % at 10 µM | 2,800 compounds, 11% hits | AID 488961;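 active = ratio signal rise beyond 5 SD above unstimulated control wells' mean, seen in both duplicate runs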
Large screens that a line does not name were inactive (follow-up assays come after a bar, where shown). Only some compounds are listed: those with a hit (about 2.3% of all), similar ones and a draw of the others.

CC(C)Cc1nnc(NC(=O)c2ccc3c(=O)n4c(nc3c2)CCC4)s1	TRPC6 inh -7.7 | TRPC4 sel inh 2 inactive | TRPC4 spec -15% | HEK293 MPD ctr 2-1 inactive | HEK293 MPD ctr-1 -280% | TRPC6 block conf inactive | TRPC6 act confirm inactive
COCCNC(=S)NNc1ccccc1[N+](=O)[O-]	none
CC(=O)NC(C)C(=O)OCc1ccc(Cl)cc1Cl (configuration not stated)	none
O=C(CN1C(=O)C2CC=CCC2C1=O)NCC(=O)Nc1ccc(F)c(F)c1 (configuration not stated)	none
Cc1nc(-c2ccc(F)cc2)c(CC(=O)N2CCN(S(=O)(=O)c3cccc(F)c3)CC2)s1	none
CC(C)(C)C(=O)Cn1c(=N)n(Cc2ccccc2Cl)c2ccccc21	TRPC6 inh -5.54 | HEK293 MPD ctr-2 164.0% | HEK293 MPD ctr 2-2 inactive | TRPC4/MOR mod 22.5% | TRPC4/MOR inh 2 77.0% | TRPC6 block conf 48.0%
COc1ccc(-c2nnc(N(C)C(=O)c3cccnc3)s2)cc1	TRPC6 inh -5.2 | HEK293 MPD ctr-2 inactive | HEK293 MPD ctr 2-2 inactive | TRPC4/MOR mod inactive | TRPC4/MOR inh 2 inactive | TRPC6 block conf inactive | TRPC6 act confirm inactive
CC(=O)Nc1ccc(NC(=O)C(NS(=O)(=O)c2cccc3nsnc23)C(C)C)cc1 (configuration not stated)	none
COc1cccc(CNCCc2c[nH]c3ccccc23)c1OCc1ccccc1	none
O=C(NS(=O)(=O)Oc1ccc(F)c(Cl)c1)OC[C@@H]1CCCN2CCCCC12 (some centres not stated)	none
CC1CCCN(C(C(=O)NC2CCCCC2)c2cc3c(cc2[N+](=O)[O-])OCO3)C1 (configuration not stated)	none
Cc1nnc(SCC(=O)NC2CCCCC2)[nH]c1=O	none
Cc1ccc(C(C(=O)NC2CCCCC2)N(Cc2ccco2)C(=O)Cn2cnc3ccccc32)cc1 (configuration not stated)	TRPC6 activator 17 | HEK293 MPD ctr-2 inactive | HEK293 MPD ctr 2-2 inactive | TRPC4/MOR mod 122% | TRPC4/MOR inh 2 inactive | TRPC6 block conf inactive | TRPC6 act confirm 30%
Cc1cc2nc3s/c(=C/c4ccc(-c5ccccc5C(=O)O)o4)c(=O)n3c2cc1C	TRPC4 PAM 12, TRPC6 activator 56, TRPC4 act 143 | HEK293 MPD ctr-2 active | HEK293 MPD ctr 2-2 inactive | TRPC4/MOR mod 395% | TRPC4/MOR inh 2 inactive | TRPC6 block conf inactive | TRPC6 act confirm 720%
CC1Sc2ccc(S(=O)(=O)N3CCC(C(=O)NCc4ccccc4)CC3)cc2NC1=O (configuration not stated)	none
COCCn1c(-c2ccccc2)nc2c(c(=O)c3ccccc3n2C)c1=O	none
COc1cccc(NS(=O)(=O)c2ccc3[nH]cc(C(=O)NC4CC4)c(=O)c3c2)c1	TRPC6 inh -8.87, TRPC6 activator 14.3 | HEK293 MPD ctr-2 inactive | HEK293 MPD ctr 2-2 inactive | TRPC4/MOR mod inactive | TRPC4/MOR inh 2 inactive | TRPC6 block conf 58.0% | TRPC6 act confirm 90.5%
Cc1ccn2c(NC(=O)C(C)(C)Oc3ccc(Cl)cc3)c(-c3cccs3)nc2c1	TRPC6 inh -8.8 | HEK293 MPD ctr-2 -120% | HEK293 MPD ctr 2-2 inactive | TRPC4/MOR mod -26% | TRPC4/MOR inh 2 88% | TRPC6 block conf 58% | TRPC6 act confirm inactive
COc1cccc2sc(N(CCN(C)C)C(=O)c3ccc4c(c3)CCCC4)nc12	TRPC6 inh -6.4 | HEK293 MPD ctr-2 -111% | HEK293 MPD ctr 2-2 98% | TRPC4/MOR mod -34% | TRPC4/MOR inh 2 94% | TRPC6 block conf 86% | TRPC6 act confirm inactive
COc1ccc(Nc2nc(N)c3ccccc3n2)c(OC)c1	TRPC6 inh -10, TRPC4 inh -7 | HEK293 MPD ctr-2 -202% | HEK293 MPD ctr 2-2 86% | TRPC4/MOR mod -42% | TRPC4/MOR inh 2 92% | TRPC6 block conf 90% | TRPC6 act confirm inactive
O=C(Nc1ccc(S(=O)(=O)N2CCCCC2c2cccnc2)cc1)c1c(F)cccc1F (configuration not stated)	TRPC6 inh -5.1 | HEK293 MPD ctr-2 inactive | HEK293 MPD ctr 2-2 inactive | TRPC4/MOR mod inactive | TRPC4/MOR inh 2 inactive | TRPC6 block conf inactive | TRPC6 act confirm inactive
COc1cc(/C=C(\NC(C)=O)C(=O)Nc2cccc(O)c2)ccc1OC(C)=O	none
Cc1cc([N+](=O)[O-])ccc1NC(=O)CSc1nncn1-c1ccccn1	TRPC6 inh -5.8 | HEK293 MPD ctr-2 inactive | HEK293 MPD ctr 2-2 inactive | TRPC4/MOR mod inactive | TRPC4/MOR inh 2 inactive | TRPC6 block conf inactive | TRPC6 act confirm inactive
COCCSc1nc2sc3c(c2c(=O)n1-c1ccccc1)CCN(C)C3	TRPC6 inh -7.5 | HEK293 MPD ctr-2 -108% | HEK293 MPD ctr 2-2 inactive | TRPC4/MOR mod -22% | TRPC4/MOR inh 2 inactive | TRPC6 block conf inactive | TRPC6 act confirm inactive
CCN(CC)CCCNC(=O)CCC(=O)Nc1ccc2nc(N3CCC(C)CC3)cc(C)c2c1	TRPC6 inh -6.08 | HEK293 MPD ctr-2 135.5% | HEK293 MPD ctr 2-2 inactive | TRPC4/MOR mod 22.5% | TRPC4/MOR inh 2 inactive | TRPC6 block conf inactive
COc1ccc(-c2cc(C(=O)NCc3ccco3)c3ccccc3n2)cc1OC	none
CCc1nc(SCC(=O)NC2CCCC2)c2oc3ccccc3c2n1	none
CCN(CC)CCN(C(=O)c1ccc(C(=O)c2ccccc2)cc1)c1nc2c(OC)cccc2s1	none
OC(CCN1CCOCC1)(c1ccc(Cl)cc1)C1CCCCC1 (configuration not stated)	TRPC6 inh -5.71 | HEK293 MPD ctr-2 149.0% | HEK293 MPD ctr 2-2 inactive | TRPC4/MOR mod 25.5% | TRPC4/MOR inh 2 45.0% | TRPC6 block conf 43.5% | TRPC6 act confirm inactive
